Data reported in article PMC8851646 (ACS Omega, 2022).
≈ marks a conversion by molar mass, not a printed value.

Tests used:
[1] = test system: K. pneumoniae NB29017 co-cultured with T. pyriformis; assay: T. pyriformis/K. pneumoniae; format: cell-based, Klebsiella pneumoniae; settings: read-out: IC50 Tp/Kp, Table 1; freshly dissolved powder, top concentration 20 μM
[2] = test system: Staphylococcus aureus; assay: Antibacterial MIC, Gram-positive control; format: cell-based; settings: read-out: MIC Sa
[3] = Cytotoxicity in K562 cells; format: cell-based; settings: human
[4] = Red blood cell hemolysis; format: cell-based, sheep; settings: sheep, erythrocytes from defibrinated sheep blood, pH 7.5
[5] = test system: K. pneumoniae NB29017; assay: Qualitative inhibition of mucoid appearance of colonies on solid LB agar; format: cell-based, Klebsiella pneumoniae; settings: 4 fully mucoid, 0 nonmucoid, by eye
Procedure, shortened: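 Test compound dissolved in DMSO (12.8 mg/mL stock) and mixed into melted LB agar at 0–16 μg/mL final, then set in six-well plates. Mucoid wild-type NB29017 streaked for single colonies in each well. Plates incubated 18 h at 37 °C, then 2 h at 4 °C. Mucoid appearance scored by eye from 0 (none) to 4 (normal hypermucoid).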

| SMILES | IC50 [1] [µM] | MIC [2] [µg/mL] | IC50 [3] [µM] | hemolysis at 1 h [4] [%] | qualitative score on solid medium ([5]; 1 μg/mL compound in agar) | qualitative score on solid medium ([5]; 2 μg/mL compound in agar) | qualitative score on solid medium ([5]; 4 μg/mL compound in agar) | qualitative score on solid medium ([5]; 8 μg/mL compound in agar) | qualitative score on solid medium ([5]; 16 μg/mL compound in agar) |
| --- | --- | --- | --- | --- | --- | --- | --- | --- | --- |
| COc1ccc(Br)c(/C=N/NC(=O)COc2ccc(-c3ccccc3)cc2)c1 [compound 69, COc3ccc(Br)c(/C=N/NC(=O)COc1ccc(cc1)c2ccccc2)c3] | 0.05 | > 128 | > 291 | 4.1 | 0 | 0 | 0 | 0 | 0 |
| O=C(/C=C/c1ccccc1)Nc1ccc(C(=O)Nc2nccs2)cc1 [compound 70, O=C(/C=C/c1ccccc1)Nc2ccc(cc2)C(=O)NC3=NC=CS3] | 1.1 | > 128 | > 367 | 17.6 | 3 | 1 | 0 | 0 | 0 |
| CC12CC3(C)CC(C(=O)O)(C1)CC(C(=O)O)(C2)C3 [compound 73, CC12CC3(C)CC(C1)(CC(C2)(C3)C(O)=O)C(O)=O] | 1.1 | > 128 | > 508 | 2.8 | 4 | 3 | 3 | 3 | 2 |
| CCOc1ccc2nc(NC(=O)c3ccc4ncsc4c3)sc2c1 [compound 74, CCOc4ccc3N=C(NC(=O)c2ccc1N=CSc1c2)Sc3c4] | 0.37 | > 128 | > 361 | 26.9 | 2 | 0 | 0 | 0 | 0 |
| CCOc1cccc(C(=O)Nc2ccc(-c3nc4ccccc4[nH]3)cc2)c1 [compound 79, CCOc1cccc(c1)C(=O)Nc2ccc(cc2)C4Nc3ccccc3N=4] | 1.33 | > 128 | 341 | 40.6 | 2 | 2 | 2 | 2 |  |
| CCCCNC(=O)NS(=O)(=O)c1cccs1 [compound 82, CCCCNC(=O)NS(=O)(=O)C1=CC=CS1] | 2.58 | > 128 | > 489 | 7.4 | 4 | 4 | 3 | 3 | 2 |
| O=C(O)c1cc(Br)ccc1F [compound 166, OC(=O)c1cc(Br)ccc1F] | 1.3 | > 128 | > 584 | 2.5 |  |  |  |  |  |
| CCN(CC)/C(N)=N\c1ccc(NC(=O)c2ccc(C(=O)Nc3ccc(/N=C(\N)N(CC)CC)cc3)cc2)cc1 [compound 170, CCN(CC)/C(/N)=N/c1ccc(cc1)NC(=O)c2ccc(cc2)C(=O)Nc3ccc(cc3)\N=C(\N)/N(CC)CC] | 2.2 | 8 (≈ 14.7 µM) | 102 | 1.9 |  |  |  |  |  |
| O=[N+]([O-])c1cnc2ccc(Cl)cc2c1O [compound 182, [O-][N+](=O)c2cnc1ccc(Cl)cc1c2O] | 0.42 | > 128 | 75.4 | 2.4 |  |  |  |  |  |
| O=C(CCCN1CCC(O)(c2ccc(Br)cc2)CC1)c1ccc(F)cc1 [compound 185, OC2(CCN(CCCC(=O)c1ccc(F)cc1)CC2)c3ccc(Br)cc3] | 0.85 | > 128 | 16.5 | 4.5 |  |  |  |  |  |
| COC1C(OC(C)=O)CC(=O)OC(C)CC2OC2/C=C/C(=O)C(C)CC(CC=O)C1OC1OC(C)C(OC2CC(C)(O)C(OC(=O)CC(C)C)C(C)O2)C(N(C)C)C1O (centres unmarked) [compound 186, COC4C(OC2OC(C)C(OC1CC(C)(O)C(OC(=O)CC(C)C)C(C)O1)C(C2O)N(C)C)C(CC=O)CC(C)C(=O)/C=C/C3OC3CC(C)OC(=O)CC4OC(C)=O] | 5.4 | 2 (≈ 2.38 µM) | 8.54 |  |  |  |  |  |  |
| Cc1nc(O)n2ncc(Br)c2n1 [compound 187, CC2=NC1=C(Br)C=NN1C(O)=N2] | 0.16 | > 128 | > 559 | 2.5 |  |  |  |  |  |
| C=CC1(C)CC(OC(=O)CSc2ccc(N)cc2)C2(C)C(C)CCC3(CCC(=O)C32)C(C)C1O (centres unmarked) [compound 191, C=CC4(C)CC(OC(=O)CSc1ccc(N)cc1)C2(C)C(C)CCC3(CCC(=O)C23)C(C)C4O] | 3.22 | ≤ 0.06 | 35.8 | 2 |  |  |  |  |  |
